Measured values reported in ChEMBL document CHEMBL1146088 (J Med Chem, 2006).
Each block holds one compound with its values, some of them ahead of it.

Experiments:
Cannabinoid receptor 1 = Cannabinoid receptor 1 (Homo sapiens, UniProt P21554); assay: Binding affinity to human recombinant CB1 receptor expressed in COS cells; type: cell-based
[1] = target: T1, Transient receptor potential cation channel subfamily V member 1 (Homo sapiens, UniProt Q8NER1); assay: Agonist activity on human recombinant TRPV1-mediated enhancement of intracellular calcium concentration in HEK293 cells; type: functional, cell-based
Method in brief: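 HEK-293 cells stably overexpressing human TRPV1, plated on poly-L-lysine the day before. Loaded 2 h at 25 °C with 4 µM Fluo-3 methyl ester (0.04% Pluronic), washed, trypsinized and resuspended in Tyrode pH 7.4. Stirred-cuvette fluorescence (ex 488/em 540 nm) at 25 °C, read before and after compound at various concentrations. EC50 is the concentration giving half-maximal stimulation.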

RBL-2H3 = assay: Inhibition of AEA uptake in RBL2H3 cells; type: functional, cell-based, Rattus norvegicus, Wistar
Method in brief: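 RBL-2H3 cells incubated 5 min at 37 °C with [14C]AEA (2.4 µM, 10 000 cpm), with or without varying inhibitor concentrations. Medium extracted with CHCl3/CH3OH 2:1. Residual [14C]AEA in the lyophilized organic phase was measured by scintillation counting as an index of uptake.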

Rattus norvegicus = organism: Rattus norvegicus; assay: Metabolic stability in rat brain membrane assessed by inhibition of AEA hydrolysis; type: ADME
Method in brief: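 Mixture extracted with 2 volumes CHCl3/CH3OH 2:1. [14C]ethanolamine in the aqueous phase counted by scintillation. Value is the concentration giving 50% inhibition of hydrolysis.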

Cannabinoid receptor 2 = Cannabinoid receptor 2 (Homo sapiens, UniProt P34972); assay: Binding affinity to human recombinant CB2 receptor expressed in COS cells; type: cell-based
[2] = target: T1, Transient receptor potential cation channel subfamily V member 1; assay: Maximal agonist activity on human recombinant TRPV1-mediated enhancement of intracellular calcium concentration in HEK293 cells at 10 uM; type: functional, cell-based
Method in brief: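 Fluo-3-loaded HEK-293 cells overexpressing human TRPV1, in Tyrode pH 7.4 at 25 °C, fluorescence ex 488/em 540 nm. Compound at 10 µM. Peak rise in intracellular Ca2+ expressed as percent of the response to ionomycin (4 µM).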

[3] = Rattus norvegicus, Wistar, RBL-2H3, read-out: IC50
[4] = Rattus norvegicus, Brain, read-out: IC50

T1 sequence (Q8NER1 whole entry): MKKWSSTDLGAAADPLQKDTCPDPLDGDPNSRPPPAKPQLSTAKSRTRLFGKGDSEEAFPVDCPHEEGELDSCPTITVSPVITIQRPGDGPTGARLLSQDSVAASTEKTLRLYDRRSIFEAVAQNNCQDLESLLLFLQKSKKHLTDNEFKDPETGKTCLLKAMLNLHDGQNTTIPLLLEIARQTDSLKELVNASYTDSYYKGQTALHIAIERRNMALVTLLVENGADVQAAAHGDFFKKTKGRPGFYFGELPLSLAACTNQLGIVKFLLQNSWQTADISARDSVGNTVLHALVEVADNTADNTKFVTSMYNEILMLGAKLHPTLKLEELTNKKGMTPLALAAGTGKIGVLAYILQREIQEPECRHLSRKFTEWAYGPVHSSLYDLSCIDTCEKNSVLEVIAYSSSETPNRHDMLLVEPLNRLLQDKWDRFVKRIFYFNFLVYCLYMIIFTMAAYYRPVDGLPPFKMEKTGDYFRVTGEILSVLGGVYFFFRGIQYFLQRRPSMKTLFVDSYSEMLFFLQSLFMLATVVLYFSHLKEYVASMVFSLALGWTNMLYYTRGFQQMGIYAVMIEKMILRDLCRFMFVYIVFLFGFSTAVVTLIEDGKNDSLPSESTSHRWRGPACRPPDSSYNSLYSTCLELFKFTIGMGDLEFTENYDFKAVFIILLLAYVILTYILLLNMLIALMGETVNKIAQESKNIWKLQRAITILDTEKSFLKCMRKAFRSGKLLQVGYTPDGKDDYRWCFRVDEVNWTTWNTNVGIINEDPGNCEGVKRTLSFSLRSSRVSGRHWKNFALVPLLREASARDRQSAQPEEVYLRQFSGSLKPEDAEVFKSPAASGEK
Cannabinoid receptor 1, sequence (P21554 whole entry): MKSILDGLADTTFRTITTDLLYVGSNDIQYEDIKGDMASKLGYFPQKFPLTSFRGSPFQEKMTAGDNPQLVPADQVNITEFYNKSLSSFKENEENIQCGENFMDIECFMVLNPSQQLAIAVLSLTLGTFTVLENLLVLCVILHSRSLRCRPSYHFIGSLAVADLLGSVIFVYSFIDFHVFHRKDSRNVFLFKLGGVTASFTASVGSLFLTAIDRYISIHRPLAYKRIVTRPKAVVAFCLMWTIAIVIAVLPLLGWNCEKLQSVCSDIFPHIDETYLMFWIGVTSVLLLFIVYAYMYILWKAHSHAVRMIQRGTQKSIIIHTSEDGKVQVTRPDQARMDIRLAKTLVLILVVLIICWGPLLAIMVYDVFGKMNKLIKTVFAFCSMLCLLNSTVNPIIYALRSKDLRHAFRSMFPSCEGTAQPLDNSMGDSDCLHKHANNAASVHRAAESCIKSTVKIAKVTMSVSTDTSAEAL
Cannabinoid receptor 2, sequence (P34972 whole entry): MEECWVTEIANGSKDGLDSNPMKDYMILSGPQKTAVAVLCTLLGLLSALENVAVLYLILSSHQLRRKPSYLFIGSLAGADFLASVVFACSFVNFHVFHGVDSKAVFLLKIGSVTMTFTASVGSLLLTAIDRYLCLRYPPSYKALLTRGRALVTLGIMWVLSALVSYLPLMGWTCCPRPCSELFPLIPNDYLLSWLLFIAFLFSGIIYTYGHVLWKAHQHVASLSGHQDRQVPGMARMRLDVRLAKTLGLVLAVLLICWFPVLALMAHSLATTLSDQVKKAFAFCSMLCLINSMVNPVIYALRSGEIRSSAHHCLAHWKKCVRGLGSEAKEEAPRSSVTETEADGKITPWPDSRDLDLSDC

Compound: CCCCCCCC/C=C\CCCCCCCC(=O)NOCCO
Ki (Cannabinoid receptor 1; read-out: Ki): > 10 µM
EC50 ([1]; read-out: EC50): 0.32 µM
IC50 (RBL-2H3; [3]): 22.5 µM
IC50 (Rattus norvegicus; [4]): > 50 µM
Ki (Cannabinoid receptor 2; read-out: Ki): 3.8 µM
Emax [2]: 50%

Compound: CCCCCCCC/C=C\CCCCCCCC(=O)N(O)CCO
Ki (Cannabinoid receptor 1; read-out: Ki): > 10 µM
EC50 ([1]; read-out: EC50): 0.4 µM
IC50 (RBL-2H3; [3]): 20 µM
IC50 (Rattus norvegicus; [4]): > 50 µM
Ki (Cannabinoid receptor 2; read-out: Ki): 5.4 µM
Emax [2]: 53.5%

Compound: CCCCC/C=C\C/C=C\C/C=C\C/C=C\CCCC(=O)NCCO [ANANDAMIDE]
EC50 ([1]; read-out: EC50): 0.49 µM
IC50 (RBL-2H3; [3]): 14.5 µM
IC50 (Rattus norvegicus; [4]): 19 µM
Emax [2]: 54.7%

Compound: CCCCC/C=C\C/C=C\C/C=C\C/C=C\CCCC(=O)N(O)CCO
Ki (Cannabinoid receptor 1; read-out: Ki): 3.9 µM
EC50 ([1]; read-out: EC50): 0.26 µM
IC50 (RBL-2H3; [3]): > 25 µM
IC50 (Rattus norvegicus; [4]): > 50 µM
Ki (Cannabinoid receptor 2; read-out: Ki): 1.9 µM
Emax [2]: 55.3%

Compound: CCCCCCCC/C=C\CCCCCCCC(=O)NCCO [OLEOYLETHANOLAMIDE]
Ki (Cannabinoid receptor 1; read-out: Ki): 1.1 µM
EC50 ([1]; read-out: EC50): 0.89 µM
IC50 (RBL-2H3; [3]): 20 µM
IC50 (Rattus norvegicus; [4]): 23 µM
Ki (Cannabinoid receptor 2; read-out: Ki): > 10 µM
Emax [2]: 50.1%

Ki (Cannabinoid receptor 1; cos): Not Active
EC50 ([1]; hek293): Not Active
IC50 (RBL-2H3; rbl-2h3): Not Active
IC50 (Rattus norvegicus): Not Active
Ki (Cannabinoid receptor 2; cos): Not Active
Compound: CCCCCCCCCCCCCCCC(=O)NCCO [PALMIDROL]

Compound: CCCCC/C=C\C/C=C\C/C=C\C/C=C\CCCC(=O)ONCCO
Ki (Cannabinoid receptor 1; read-out: Ki): 3.5 µM
IC50 (RBL-2H3; [3]): > 25 µM
IC50 (Rattus norvegicus; [4]): > 50 µM
Ki (Cannabinoid receptor 2; read-out: Ki): 2.4 µM
Emax [2]: 28%

Compound: CCCCC/C=C\C/C=C\C/C=C\C/C=C\CCCC(=O)NOCCO
Ki (Cannabinoid receptor 1; read-out: Ki): 0.47 µM
EC50 ([1]; read-out: EC50): 0.25 µM
IC50 (RBL-2H3; [3]): > 25 µM
IC50 (Rattus norvegicus; [4]): 25 µM
Ki (Cannabinoid receptor 2; read-out: Ki): 0.081 µM
Emax [2]: 58.5%

Compound: CCCCCCCC/C=C\CCCCCCCC(=O)ONCCO
Ki (Cannabinoid receptor 1; read-out: Ki): > 10 µM
IC50 (RBL-2H3; [3]): > 25 µM
IC50 (Rattus norvegicus; [4]): > 50 µM
Ki (Cannabinoid receptor 2; read-out: Ki): 8.6 µM
Emax [2]: 14.3%

Compound: CCCCCCCCCCCCCCCC(=O)N(O)CCO
Ki (Cannabinoid receptor 1; read-out: Ki): > 10 µM
EC50 ([1]; read-out: EC50): 0.6 µM
IC50 (RBL-2H3; [3]): > 25 µM
IC50 (Rattus norvegicus; [4]): > 50 µM
Ki (Cannabinoid receptor 2; read-out: Ki): > 10 µM
Emax [2]: 37%

Compound: CCCCCCCCCCCCCCCC(=O)ONCCO
Ki (Cannabinoid receptor 1; read-out: Ki): > 10 µM
IC50 (RBL-2H3; [3]): > 25 µM
IC50 (Rattus norvegicus; [4]): > 50 µM
Ki (Cannabinoid receptor 2; read-out: Ki): > 10 µM
Emax [2]: 1.8%

Compound: CCCCCCCCCCCCCCCC(=O)NOCCO
Ki (Cannabinoid receptor 1; read-out: Ki): > 10 µM
IC50 (RBL-2H3; [3]): > 25 µM
IC50 (Rattus norvegicus; [4]): > 50 µM
Ki (Cannabinoid receptor 2; read-out: Ki): > 10 µM
Emax [2]: 11.2%
